Read-outs that look alike come from different tables or passages of the source.
How the values were obtained:
NK1 receptor [1] = details: dogs; ref unpublished observations; cited from earlier work
NK1 receptor [2] = details: minipigs; ref unpublished observations; cited from earlier work
NK1 receptor [3] = details: monkeys; ref unpublished observations; cited from earlier work
NK2 over NK1 receptors = details: ref Rupniak et al, unpublished results; cited from earlier work
[4] = test system: bladder of anesthetized, acutely spinalized rats; assay type: in vivo, rat
Outline: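 Acutely spinalized (T9–T10, ≥60 min earlier), urethane-anesthetized female rats. Capacity was taken as the mean of three saline fills (0.04–0.1 ml/min, urethra open) until leak. Meatus then clamped, bladder held at 70% capacity; vehicle and ascending IV or SC doses ≥20 min apart. Contraction defined as ≥5 mmHg above baseline within 5 min; onset, time to peak, 30-min AUC and response duration; mean + S.D.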

[5] = test system: blood pressure of guinea pigs; details: intra-arterial, ref Beattie et al, 1993; cited from earlier work
[6] = test system: colorectum of anesthetized, acutely spinalized rats; test: Colorectal manometry with balloon catheter; assay type: in vivo, rat
Outline: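 Urethane-anesthetized (1.2–1.4 g/kg SC) female rats, cord cut at T9–T10 ≥60 min before dosing, 37°C. Rectal balloon catheter was inflated in 0.1–0.2 ml saline steps to a steady 15–20 mmHg (0.3–0.7 ml total). Vehicle, then ascending SC doses in saline, 20–45 min apart. Pressure AUC over 0–5 min per dose; duration of raised activity noted; mean + S.D., ANOVA with Dunnett's test.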

[7] = test system: blood pressure of anesthetized, acutely spinalized rats; test: Blood pressure; assay type: in vivo, rat; details: up to 30 μg/kg IV and 300 μg/kg SC
Outline: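 Female rats were anesthetized with urethane (1.2–1.4 g/kg SC) and kept at 37°C, with the spinal cord transected at T9–T10 at least 60 min before dosing. Test compound was given in 0.9% saline IV (200 μl plus 300 μl saline flush) or SC, vehicle first. Blood pressure was recorded continuously via the carotid artery, with heart rate derived off line from that signal. Values are change from the pre-dose baseline; one-way ANOVA.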

[8] = test system: human detrusor muscle strips; details: relative to KCL; ref Palea et al, 1996; cited from earlier work
[9] = test system: anesthetized, acutely spinalized rats; test: Other pharmacodynamic observations; assay type: in vivo, rat
Outline: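 In urethane-anesthetized female rats with T9–T10 cord transection ≥60 min before dosing, vehicle then ascending IV, SC or IM doses of test compound in 0.9% saline were given. Changes in skin color (ear and paw flushing), salivation and lacrimation were recorded when present; respiration was watched visually for obvious changes.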

| Compound | Effect on transient hypotension after IV injection of NKA and LMN-NKA (NK1 receptor [1]) | Effect on transient hypotension after IV injection of NKA and LMN-NKA (NK1 receptor [2]) | Effect on transient hypotension after IV injection of NKA and LMN-NKA (NK1 receptor [3]) | Selectivity for NK2 over NK1 receptors (NK2 over NK1 receptors) [fold] | Duration of the bladder pressure response ([4]; 1 μg/kg IV, N=3, mean ± S.D.) [min] | Duration of the bladder pressure response ([4]; 300 μg/kg SC, N=4 for GR 64349, N=11 for LMN-NKA, mean ± S.D.) [min] | Onset of the increase in bladder pressure ([4]; 0.01–10 μg/kg IV and 1–300 μg/kg SC) [min] | Blood pressure effect [5] | Duration of action on colorectal pressure ([6]; SC 100 and 300 μg/kg) [min] | Increase in colorectal pressure ([6]; SC, highest doses tested were 100 and 300 μg/kg) | Blood pressure effect [7] | Maximal contraction of detrusor muscle strips [8] | Respiration (visual observation, words) ([9]; LMN-NKA up to 300 μg/kg SC or IM, NKA and GR 64349 at the doses tested) | Flushing ([9]; NKA at similar, GR 64349 at higher doses compared to LMN-NKA) |
| --- | --- | --- | --- | --- | --- | --- | --- | --- | --- | --- | --- | --- | --- | --- |
| COc1ccccc1CN[C@H]1CCCN[C@H]1c1ccccc1 [CP-99,994] | blocked | blocked | blocked | – | – | – | – | – | – | – | – | – | – | – |
| [Lys^3,Gly^8-R-gamma-lactam-Leu^9]-NKA(3–10) [GR 64349] | – | – | – | > 250 | 1.5 ± 0.07 | 23.9 ± 12.22 | < 1 | transient drop in blood pressure | 20 to 25 | only at the highest doses tested | No significant blood pressure changes | equivalent to maximal KCL-induced contractions | No obvious changes in respiration | transient flushing of the ears and paws |
| spantide I | blocked | blocked | blocked | – | – | – | – | – | – | – | – | – | – | – |

— article PMC5766413 (European journal of pharmacology, 2017)
